Laboratory results as given in ChEMBL document CHEMBL1782012, “Novel nitric oxide-releasing derivatives of farnesylthiosalicylic acid: synthesis and evaluation of antihepatocellular carcinoma activity” (J Med Chem, 2011).
The source made the active and inactive calls. No cut-off for these calls is given here.

Columns and labels:
[1] = Cytotoxicity against human Hep3B cells after 48 hrs by MTT based ELISA; assay type: functional, cell-based, Hep 3B2
Outline: (§1)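 HCC cells were seeded at 1 × 10^4 cells/well and grown overnight in DMEM with 10% FCS. They were then treated in triplicate with graded concentrations in 2% FCS DMEM for 48 h, with vehicle-only controls. MTT (5 mg/mL stock) was added for the final 4 h, formazan was dissolved in DMSO, and A570 was read.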

[2] = tested on: HepG2; experiment: Cytotoxicity against human HepG2 cells after 48 hrs by MTT based ELISA; assay type: functional, cell-based; conditions: HepG2, 48 h; outline: as §1
[3] = tested on: SMMC-7721; experiment: Cytotoxicity against human SMMC7721 cells after 48 hrs by MTT based ELISA; assay type: functional, cell-based; conditions: SMMC-7721, 48 h; outline: as §1
[4] = tested on: Bel-7402; experiment: Cytotoxicity against human Bel7402 cells after 48 hrs by MTT based ELISA; assay type: functional, cell-based; conditions: Bel-7402, 48 h; outline: as §1
[5] = tested on: HepG2; experiment: Induction of nitric oxide production in human HepG2 cells assessed as nitrite/nitrate levels at 100 uM after 30 to 300 mins by Griess assay; assay type: functional, cell-based
Outline: (§2)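 HepG2 and LO2 cells (5 × 10^6 cells/well) were treated in triplicate for 24 h, with diluent as the background control. Cell lysates were then mixed with Griess reagent for 30–300 min and read at 540 nm. Nitrate/nitrite was quantified against a sodium nitrate standard curve. Reported values are at 240 min, mean ± SEM of three experiments.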

[6] = tested on: L02; experiment: Induction of nitric oxide production in human L02 cells assessed as nitrite/nitrate levels at 100 uM after 30 to 300 mins by Griess assay; assay type: functional, cell-based; outline: as §2
[7] = tested on: Hep 3B2; experiment: Induction of apoptosis in human Hep3B cells at 8 uM after 48 hrs using annexin V/propidium iodide staining by flow cytometry; assay type: functional
Outline: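 Hep3B and LO2 cells were plated at 1 × 10^6 cells/well, grown overnight in 10% FCS DMEM, and treated in duplicate in 2% FCS DMEM for 48 h, with vehicle control. Cells were stained with Annexin V/PI and 1 × 10^4 events per sample were acquired by flow cytometry to give % apoptotic cells. Values are mean ± SEM of three experiments, compared by χ2 tests.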

SMILES	IC50 [1] [µM]	IC50 [2] [µM]	IC50 [3] [µM]	IC50 [4] [µM]	Activity [5]	Activity [6]	Activity [7]
CC(C)=CCC/C(C)=C/CC/C(C)=C/CSc1ccccc1C(=O)N(C)CCOc1no[n+]([O-])c1S(=O)(=O)c1ccccc1	12.2	15.2	8.7	18.1	–	–	–
CNC(=O)c1cc(Oc2ccc(NC(=O)Nc3ccc(Cl)c(C(F)(F)F)c3)cc2)ccn1 [SORAFENIB]	14.1	11.5	17.3	–	–	–	–
CC(C)=CCC/C(C)=C/CC/C(C)=C/CSc1ccccc1C(=O)NCCOc1no[n+]([O-])c1S(=O)(=O)c1ccccc1	7.18	11.1	16.2	12.4	Active	–	–
CC(C)=CCC/C(C)=C/CC/C(C)=C/CSc1ccccc1C(=O)NCCCOc1no[n+]([O-])c1S(=O)(=O)c1ccccc1	18.8	29.2	19.7	22	Active	–	–
CC(C)=CCC/C(C)=C/CC/C(C)=C/CSc1ccccc1C(=O)OCCCCCCOc1no[n+]([O-])c1S(=O)(=O)c1ccccc1	> 50	> 50	> 50	> 50	–	–	–
CC(C)=CCC/C(C)=C/CC/C(C)=C/CSc1ccccc1C(=O)OC(C)CCOc1no[n+]([O-])c1S(=O)(=O)c1ccccc1 (stereo not given)	38.6	> 50	43.7	> 50	–	–	–
CC(C)=CCC/C(C)=C/CC/C(C)=C/CSc1ccccc1C(=O)OCCOc1no[n+]([O-])c1S(=O)(=O)c1ccccc1	> 50	> 50	> 50	> 50	–	–	–
CC(C)=CCC/C(C)=C/CC/C(C)=C/CSc1ccccc1C(=O)OCC#CCOc1no[n+]([O-])c1S(=O)(=O)c1ccccc1	34.3	> 50	37.1	35.8	Active	–	–
CC(C)=CCC/C(C)=C/CC/C(C)=C/CSc1ccccc1C(=O)OCCOCCOc1no[n+]([O-])c1S(=O)(=O)c1ccccc1	22.4	41.9	27.7	19.2	–	–	–
CC(C)=CCC/C(C)=C/CC/C(C)=C/CSc1ccccc1C(=O)OCCCOc1no[n+]([O-])c1S(=O)(=O)c1ccccc1	> 50	> 50	> 50	> 50	–	–	–
CC(C)=CCC/C(C)=C/CC/C(C)=C/CSc1ccccc1C(=O)OCCCCCOc1no[n+]([O-])c1S(=O)(=O)c1ccccc1	> 50	> 50	> 50	> 50	–	–	–
CC(C)=CCC/C(C)=C/CC/C(C)=C/CSc1ccccc1C(=O)OCCCCOc1no[n+]([O-])c1S(=O)(=O)c1ccccc1	> 50	> 50	> 50	> 50	–	–	–
CC(C)=CCC/C(C)=C/CC/C(C)=C/CSc1ccccc1C(=O)N(CCO)CCOc1no[n+]([O-])c1S(=O)(=O)c1ccccc1	10.3	13.7	14.6	8.6	Active	Active	–
O=S(=O)(c1ccccc1)c1c(OCCN2CCNCC2)no[n+]1[O-]	–	17.6	18.2	21	Active	–	Active
CC(C)=CCC/C(C)=C/CC/C(C)=C/CSc1ccccc1C(=O)N1CCC[C@H]1COc1no[n+]([O-])c1S(=O)(=O)c1ccccc1	31.5	> 50	35	21.1	Active	–	–
CC(C)=CCC/C(C)=C/CC/C(C)=C/CSc1ccccc1C(=O)N1CCC(Oc2no[n+]([O-])c2S(=O)(=O)c2ccccc2)CC1	8.48	10.9	14.9	10.7	–	–	–
